{"source": "ChEMBL document CHEMBL1817640", "about": "“Synthesis, trypanocidal activity and molecular modeling studies of 2-alkylaminomethylquinoline derivatives” (Eur J Med Chem, 2011)", "note": "Activity calls are given as the source filed them. The calls are words filed in the database; no cut-off is given here."}
{"test_system": "Trypanosoma cruzi", "assay": "Trypanocidal activity against epimastigote form of Trypanosoma cruzi assessed as [3H]thymidine uptake after 72 hrs by liquid scintillation counter", "format": "functional, organism-based", "settings": "not given", "method_in_brief": "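RA-strain epimastigotes grown in biphasic medium at 26 °C, adjusted to 1.5 × 10⁶/mL. Cultured 72 h with compound at 100, 50, 10, 5, 1 and 0.5 (final). Benznidazole 5–20 as positive control. Growth measured by [³H]thymidine uptake. % inhibition = 100 − (cpm treated/cpm untreated × 100); IC50 estimated from this.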", "units": {"IC50": "µM"}}
{"smiles": "CCOC(=O)c1c(CN2CCN(C)CC2)nc2ccc(Cl)cc2c1-c1ccccc1", "IC50": 11.8}
{"smiles": "O=C(Cn1ccnc1[N+](=O)[O-])NCc1ccccc1", "note": "[BENZNIDAZOLE]", "IC50": 5.8}
{"smiles": "CC(O)CNCc1nc2ccc(Cl)cc2c(-c2ccccc2)c1C(=O)O", "note": "(stereo not drawn)", "IC50": 50.4}
{"smiles": "CCOC(=O)c1c(CN(CC)CC)nc2ccc(Cl)cc2c1-c1ccccc1", "IC50": 11.6}
{"smiles": "CCOC(=O)c1c(CN(C)Cc2ccccc2)nc2ccc(Cl)cc2c1-c1ccccc1", "IC50": 9.7}
{"smiles": "CCOC(=O)c1c(CCl)nc2ccc(Cl)cc2c1-c1ccccc1", "IC50": 31.4}
{"smiles": "CCOC(=O)c1c(CN2CCCC2)nc2ccc(Cl)cc2c1-c1ccccc1", "IC50": 10}
{"smiles": "CCOC(=O)c1c(CN2CCCCC2)nc2ccc(Cl)cc2c1-c1ccccc1", "IC50": 8.2}
{"smiles": "CC(C)NCc1nc2ccc(Cl)cc2c(-c2ccccc2)c1C(=O)O", "IC50": 89.6}
{"smiles": "CCOC(=O)c1c(CN2CCOCC2)nc2ccc(Cl)cc2c1-c1ccccc1", "IC50": 85.3}
{"smiles": "CC(=O)NCCCCCCNCc1nc2ccc(Cl)cc2c(-c2ccccc2)c1C(=O)O", "IC50": 3.4}
{"test_system": "Trypanosoma cruzi", "assay": "Trypanocidal activity against bloodstream trypomastigote form of Trypanosoma cruzi after 24 hrs", "format": "functional, organism-based", "settings": "not given", "method_in_brief": "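Trypomastigotes were taken by cardiac puncture from infected CF1 mice at peak parasitemia (day 15). Blood was diluted in complete RPMI to 1.5 × 10⁶ parasites/mL and seeded in duplicate with compound at 0.5–100 final concentration; benznidazole served as control drug. After 24 h incubation at 4 °C, surviving parasites were counted in a Neubauer chamber.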", "units": {"IC50": "µM"}}
{"smiles": "CCOC(=O)c1c(CN2CCN(C)CC2)nc2ccc(Cl)cc2c1-c1ccccc1", "IC50": 6.4}
{"smiles": "O=C(Cn1ccnc1[N+](=O)[O-])NCc1ccccc1", "note": "[BENZNIDAZOLE]", "IC50": 34.1}
{"smiles": "CCOC(=O)c1c(CN(CC)CC)nc2ccc(Cl)cc2c1-c1ccccc1", "IC50": 42.6}
{"smiles": "CCOC(=O)c1c(CN(C)Cc2ccccc2)nc2ccc(Cl)cc2c1-c1ccccc1", "IC50": 128}
{"smiles": "CCOC(=O)c1c(CN2CCCC2)nc2ccc(Cl)cc2c1-c1ccccc1", "IC50": 62.4}
{"smiles": "CCOC(=O)c1c(CN2CCCCC2)nc2ccc(Cl)cc2c1-c1ccccc1", "IC50": 51.3}
{"smiles": "CC(=O)NCCCCCCNCc1nc2ccc(Cl)cc2c(-c2ccccc2)c1C(=O)O", "IC50": 3.1}
{"test_system": "Trypanosoma cruzi", "assay": "Trypanocidal activity against intracellular amastigotes form of Trypanosoma cruzi expressing beta-galactosidase infected in mouse J774 cells on day 7", "format": "functional, organism-based", "settings": "J774, 168 h", "method_in_brief": "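Host cells infected with β-galactosidase-expressing trypomastigotes at a 10:1 parasite:cell ratio. After 24 h, washed twice with PBS, then compound added at 0.5–100 in phenol-red-free complete RPMI, duplicates. Uninfected and infected controls included. Developed with CPRG (100 final) plus 1% Nonidet P-40 for 4–6 h at 37 °C, read at A570. % inhibition relative to untreated infected cells; IC50 estimated.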", "units": {"IC50": "µM"}}
{"smiles": "CCOC(=O)c1c(CN2CCN(C)CC2)nc2ccc(Cl)cc2c1-c1ccccc1", "IC50": 10.4}
{"smiles": "O=C(Cn1ccnc1[N+](=O)[O-])NCc1ccccc1", "note": "[BENZNIDAZOLE]", "IC50": 3.6}
{"smiles": "CCOC(=O)c1c(CN(CC)CC)nc2ccc(Cl)cc2c1-c1ccccc1", "IC50": 33}
{"smiles": "CCOC(=O)c1c(CN(C)Cc2ccccc2)nc2ccc(Cl)cc2c1-c1ccccc1", "IC50": 61}
{"smiles": "CCOC(=O)c1c(CN2CCCC2)nc2ccc(Cl)cc2c1-c1ccccc1", "IC50": 40.3}
{"smiles": "CCOC(=O)c1c(CN2CCCCC2)nc2ccc(Cl)cc2c1-c1ccccc1", "IC50": 37.9}
{"smiles": "CC(=O)NCCCCCCNCc1nc2ccc(Cl)cc2c(-c2ccccc2)c1C(=O)O", "IC50": 12.8}
{"test_system": "not listed separately", "assay": "Cytotoxicity against african green monkey COS7 cells after 24 hrs by MTT assay", "format": "cell-based", "settings": "chlorocebus aethiops, COS-7 cells", "units": {"CC50 at 24 h": "µM"}}
{"smiles": "CCOC(=O)c1c(CN2CCN(C)CC2)nc2ccc(Cl)cc2c1-c1ccccc1", "CC50 at 24 h": 35.9}
{"smiles": "O=C(Cn1ccnc1[N+](=O)[O-])NCc1ccccc1", "note": "[BENZNIDAZOLE]", "CC50 at 24 h": 706}
{"smiles": "CCOC(=O)c1c(CN(CC)CC)nc2ccc(Cl)cc2c1-c1ccccc1", "CC50 at 24 h": 480}
{"smiles": "CCOC(=O)c1c(CN(C)Cc2ccccc2)nc2ccc(Cl)cc2c1-c1ccccc1", "CC50 at 24 h": 315}
{"smiles": "CCOC(=O)c1c(CN2CCCC2)nc2ccc(Cl)cc2c1-c1ccccc1", "CC50 at 24 h": 490}
{"smiles": "CCOC(=O)c1c(CN2CCCCC2)nc2ccc(Cl)cc2c1-c1ccccc1", "CC50 at 24 h": 311}
{"smiles": "CC(=O)NCCCCCCNCc1nc2ccc(Cl)cc2c(-c2ccccc2)c1C(=O)O", "CC50 at 24 h": 771}
{"test_system": "not listed separately", "assay": "Selectivity index, ratio of CC50 for african green monkey COS7 cells to IC50 for bloodstream trypomastigote form of Trypanosoma cruzi", "format": "functional, COS-7", "settings": "not given", "method_in_brief": "(§1)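 SI = CC50 divided by the IC50 against trypomastigotes or amastigotes, respectively.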"}
{"smiles": "CCOC(=O)c1c(CN2CCN(C)CC2)nc2ccc(Cl)cc2c1-c1ccccc1", "Ratio CC50/IC50": 5.6}
{"smiles": "O=C(Cn1ccnc1[N+](=O)[O-])NCc1ccccc1", "note": "[BENZNIDAZOLE]", "Ratio CC50/IC50": 20.7}
{"smiles": "CCOC(=O)c1c(CN(CC)CC)nc2ccc(Cl)cc2c1-c1ccccc1", "Ratio CC50/IC50": 11.3}
{"smiles": "CCOC(=O)c1c(CN(C)Cc2ccccc2)nc2ccc(Cl)cc2c1-c1ccccc1", "Ratio CC50/IC50": 2.5}
{"smiles": "CCOC(=O)c1c(CN2CCCC2)nc2ccc(Cl)cc2c1-c1ccccc1", "Ratio CC50/IC50": 7.8}
{"smiles": "CCOC(=O)c1c(CN2CCCCC2)nc2ccc(Cl)cc2c1-c1ccccc1", "Ratio CC50/IC50": 6.05}
{"smiles": "CC(=O)NCCCCCCNCc1nc2ccc(Cl)cc2c(-c2ccccc2)c1C(=O)O", "Ratio CC50/IC50": 248.7}
{"test_system": "not listed separately", "assay": "Selectivity index, ratio of CC50 for african green monkey COS7 cells to IC50 for intracellular amastigotes form of Trypanosoma cruzi", "format": "functional, COS-7", "settings": "not given", "method_in_brief": "as §1"}
{"smiles": "CCOC(=O)c1c(CN2CCN(C)CC2)nc2ccc(Cl)cc2c1-c1ccccc1", "Ratio CC50/IC50": 3.5}
{"smiles": "O=C(Cn1ccnc1[N+](=O)[O-])NCc1ccccc1", "note": "[BENZNIDAZOLE]", "Ratio CC50/IC50": 196.1}
{"smiles": "CCOC(=O)c1c(CN(CC)CC)nc2ccc(Cl)cc2c1-c1ccccc1", "Ratio CC50/IC50": 14.5}
{"smiles": "CCOC(=O)c1c(CN(C)Cc2ccccc2)nc2ccc(Cl)cc2c1-c1ccccc1", "Ratio CC50/IC50": 5.2}
{"smiles": "CCOC(=O)c1c(CN2CCCC2)nc2ccc(Cl)cc2c1-c1ccccc1", "Ratio CC50/IC50": 12.1}
{"smiles": "CCOC(=O)c1c(CN2CCCCC2)nc2ccc(Cl)cc2c1-c1ccccc1", "Ratio CC50/IC50": 8.2}
{"smiles": "CC(=O)NCCCCCCNCc1nc2ccc(Cl)cc2c(-c2ccccc2)c1C(=O)O", "Ratio CC50/IC50": 60.2}
{"test_system": "Trypanosoma cruzi", "assay": "Antitrypanosomal activity against bloodstream trypomastigote form of Trypanosoma cruzi RA infected in C3H/HeN mouse assessed as reduction in parasites at 1 mg/kg administered 5 days after infection for 10 consecutive days relative to untreated control", "format": "functional", "settings": "not given"}
{"smiles": "CC(=O)NCCCCCCNCc1nc2ccc(Cl)cc2c(-c2ccccc2)c1C(=O)O", "fold change (FC)": 3}
{"test_system": "Trypanosoma cruzi", "assay": "Antitrypanosomal activity against bloodstream trypomastigote form of Trypanosoma cruzi RA infected in C3H/HeN mouse assessed as decrease in parasitemia at 1 mg/kg administered 5 days after infection for 10 consecutive days measured on day 14 relative to untreated control", "format": "functional, organism-based", "parameters": "dose 1 mg/kg", "settings": "not given"}
{"smiles": "CC(=O)NCCCCCCNCc1nc2ccc(Cl)cc2c(-c2ccccc2)c1C(=O)O", "Activity": "Active"}
